Active and inactive are the calls of the source. No cut-off for these calls is given here.
Experiments:
[1] = target: T1, Free fatty acid receptor 1 (Homo sapiens, UniProt O14842); assay: Agonist activity at human GP40 receptor expressed in CHO cells assessed as increase in intracellular calcium level for 90 secs by FLIPR assay in the presence of 0.1% BSA; format: functional, cell-based
[2] = target: T1, Free fatty acid receptor 1; assay: Agonist activity at human GP40 receptor expressed in CHO cells assessed as increase in intracellular calcium level at 10 uM for 90 secs by FLIPR assay in the presence of 0.1% BSA relative to gamma-linolenic acid; format: functional, cell-based
Method in brief: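 CHO dhfr cells stably expressing human GPR40/FFA1 (NM_005303) plated overnight at 37 °C, 5% CO₂, then loaded 60 min at 37 °C with Fluo 4 AM (2.5 μg/mL), 2.5 mmol/L probenecid and 0.1% fatty acid-free BSA. Ca²⁺ rise after compound addition read on FLIPR Tetra for 90 s. Activity = (test − vehicle)/(10 μM γ-linolenic acid − vehicle) × 100.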

[3] = target: T1, Free fatty acid receptor 1; assay: Displacement of 3-[4-({2',6'-dimethyl-6-[(4-[3H])-phenylmethoxy]biphenyl-3-yl}methoxy)phenyl]propanoic acid from human GPR40 expressed in CHO cells after 90 mins by liquid scintillation counting in the presence of 0.2% BSA; format: cell-based
Method in brief: (§1)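 Membranes came from CHO lines stably expressing human or rat GPR40/FFA1. Assay buffer was 25 mmol/L Tris-HCl pH 7.5 with 5 mmol/L EDTA, protease inhibitors, 0.05% CHAPS and 0.2% fatty-acid-free BSA. Compounds competed with 2 or 6 nmol/L tritiated phenylpropanoic acid ligand for 90 min at room temperature. Bound ligand was filtered and counted by scintillation. Nonspecific binding used 10 μmol/L unlabeled ligand. IC50 was converted to Ki by Cheng–Prusoff using the measured Kd.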

[4] = target: Free fatty acid receptor 1 (Rattus norvegicus, UniProt Q8K3T4); assay: Displacement of 3-[4-({2',6'-dimethyl-6-[(4-[3H])-phenylmethoxy]biphenyl-3-yl}methoxy)phenyl]propanoic acid from rat GPR40 expressed in CHO cells after 90 mins by liquid scintillation counting in the presence of 0.2%BSA; format: cell-based; method in brief: as §1
Free fatty acid receptor 1 (Rattus norvegicus, UniProt Q8K3T4), sequence (Q8K3T4 whole entry): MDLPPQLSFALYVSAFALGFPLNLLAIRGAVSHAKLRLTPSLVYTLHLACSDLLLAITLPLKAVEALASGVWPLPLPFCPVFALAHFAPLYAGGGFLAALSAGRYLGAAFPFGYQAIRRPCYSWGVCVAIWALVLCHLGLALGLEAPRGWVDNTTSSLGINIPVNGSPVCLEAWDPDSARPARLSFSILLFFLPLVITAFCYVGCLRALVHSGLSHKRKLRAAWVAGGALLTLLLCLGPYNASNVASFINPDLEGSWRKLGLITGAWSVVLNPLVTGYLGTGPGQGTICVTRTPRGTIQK

HepG2 = assay: Induction of apoptosis in human HepG2 cells assessed as caspase 3/7 activity at 30 uM after 1 day by CaspaseGlo assay relative to staurosporine; format: cell-based; details: hepg2, 24 h
Method in brief: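 HepG2 cells were seeded at 2 × 10⁴ cells/well. They were exposed to compounds for 1 day in DMEM with 0.5% FBS, 2 mM L-glutamine and 1 mM pyruvate. Caspase-3/7 was read by Caspase-Glo luminescence, n = 3. Values are % = (RLU compound − RLU 1% DMSO)/(RLU 30 μM staurosporine − RLU 1% DMSO) × 100.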

[5] = Lipophilicity, log D of the compound at pH 7.4 by HPLC analysis; format: physicochemical; details: buffer
Method in brief: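 Log D at pH 7.4 was estimated from HPLC relative retention time against standard compounds.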

Rattus norvegicus [6] = assay: Insulinotropic activity in po dosed fasted Wistar fatty rat assessed as […] administered 1 hr prior to glucose-challenge by oral glucose tolerance test relative to vehicle control; format: functional
Method in brief: (§2)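 Female Wistar fatty rats, 12–17 weeks old, were fasted overnight. They were dosed orally with compound in 0.5% methylcellulose 1 h (1 mg/kg) or 4 h (3 mg/kg) before a 1 g/kg oral glucose load. Plasma glucose was sampled to 120 min, n = 6. Effective dose was defined by statistical significance on plasma glucose AUC versus vehicle.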

Rattus norvegicus [7] = assay: Insulinotropic activity in po dosed fasted Wistar fatty rat assessed as […] administered 4 hr prior to glucose-challenge by oral glucose tolerance test relative to vehicle control; format: functional; method in brief: as §2

T1 sequence (O14842 whole entry): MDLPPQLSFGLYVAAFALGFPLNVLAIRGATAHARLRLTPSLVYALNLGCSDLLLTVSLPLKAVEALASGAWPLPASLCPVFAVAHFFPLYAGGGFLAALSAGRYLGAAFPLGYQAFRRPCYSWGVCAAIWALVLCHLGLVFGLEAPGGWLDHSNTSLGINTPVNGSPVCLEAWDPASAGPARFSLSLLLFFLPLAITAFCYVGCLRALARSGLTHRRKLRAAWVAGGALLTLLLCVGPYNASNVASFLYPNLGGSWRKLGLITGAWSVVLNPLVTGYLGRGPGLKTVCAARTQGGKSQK

Structure (SMILES)	EC50 [1] [nM]	Efficacy [2] [%]	Ki [3] [nM]	Ki [4] [nM]	logD [5]	Activity (HepG2) [%]	ED (Rattus norvegicus [6])	ED (Rattus norvegicus [7])
Cc1c(Cl)c(OCCCS(C)(=O)=O)c(Cl)c(C)c1-c1cccc(COc2ccc3c(c2)OC[C@H]3CC(=O)O)c1	17	104	12	59	3.53	16.1	–	–
CCc1cc(OCCCS(C)(=O)=O)cc(CC)c1-c1cccc(COc2ccc3c(c2)OC[C@H]3CC(=O)O)c1	17	104	11	56	3.17	12.4	–	–
CCOCCOc1cc(C)c(-c2cccc(COc3ccc4c(c3)OCC4CC(=O)O)c2)c(C)c1 (racemic)	–	103	–	300	3.83	3.2	–	–
Cc1cc(OCCCN2CCCC2=O)cc(C)c1-c1cccc(COc2ccc3c(c2)OC[C@H]3CC(=O)O)c1	17	107	31	170	3.22	3.9	–	–
Cc1cc(OCCCS(C)(=O)=O)cc(C)c1-c1cccc(COc2ccc3c(c2)OC[C@H]3CC(=O)O)c1	–	–	–	–	2.58	-2.1	–	–
Cc1c(C)c(-c2cccc(COc3ccc4c(c3)OC[C@H]4CC(=O)O)c2)c(C)c(C)c1OCCCS(C)(=O)=O	18	104	33	120	3.12	-1.1	–	–
Cc1cc(OC2CCS(=O)(=O)CC2)cc(C)c1-c1cccc(COc2ccc3c(c2)OC[C@H]3CC(=O)O)c1	22	103	36	170	2.75	-2.5	1 mg/kg	3 mg/kg
Cc1cc(OC2CCN(C)CC2)cc(C)c1-c1cccc(COc2ccc3c(c2)OC[C@H]3CC(=O)O)c1.Cl	19	107	8.8	66	3.1	-1.3	–	inactive
Cc1cc(OC2CCS(=O)(=O)CC2)cc(C)c1-c1cccc(COc2ccc3c(c2)OC[C@@H]3CC(=O)O)c1	290	103	300	510	2.84	1.3	–	–
Cc1cc(OCc2cccc3nccn23)cc(C)c1-c1cccc(COc2ccc3c(c2)OC[C@H]3CC(=O)O)c1	17	107	15	190	3.8	17.7	–	–
Cc1nc(C)c(COc2cc(C)c(-c3cccc(COc4ccc5c(c4)OC[C@H]5CC(=O)O)c3)c(C)c2)s1	18	107	12	360	4.27	23.1	–	–

More lines, main results first:

EC50 [1] [nM]	Efficacy [2] [%]	Ki [3] [nM]	Ki [4] [nM]	logD [5]	Structure (SMILES)	Activity (HepG2) [%]	ED (Rattus norvegicus [6])	ED (Rattus norvegicus [7])
16	104	18	200	2.68	Cc1cc(OCCCS(C)(=O)=O)c(F)c(C)c1-c1cccc(COc2ccc3c(c2)OC[C@H]3CC(=O)O)c1	-1.1	1 mg/kg	3 mg/kg
29	104	40	400	3.35	Cc1c(C)c(-c2cccc(COc3ccc4c(c3)OC[C@H]4CC(=O)O)c2)c(C)c(C)c1OC1CCS(=O)(=O)CC1	12.3	–	–
13	107	24	170	2.43	Cc1cc(OCC2(O)CCS(=O)(=O)CC2)cc(C)c1-c1cccc(COc2ccc3c(c2)OC[C@H]3CC(=O)O)c1	-1.8	inactive	3 mg/kg
39	103	83	210	2.77	Cc1cc(OC2CCS(=O)(=O)CC2)cc(C)c1-c1cccc(COc2ccc3c(c2)OCC3CC(=O)O)c1 (racemic)	0.4	–	–
24	103	21	83	3.86	Cc1cc(OCC2(C)COC2)cc(C)c1-c1cccc(COc2ccc3c(c2)OCC3CC(=O)O)c1 (racemic)	23.6	–	–
14	107	37	170	2.73	CCS(=O)(=O)CCOc1cc(C)c(-c2cccc(COc3ccc4c(c3)OC[C@H]4CC(=O)O)c2)c(C)c1	-1.3	–	3 mg/kg
16	104	19	110	3.07	Cc1cc(OCCCS(C)(=O)=O)c(Cl)c(C)c1-c1cccc(COc2ccc3c(c2)OC[C@H]3CC(=O)O)c1	8.3	–	–
19	104	31	270	2.95	Cc1cc(OC2CCS(=O)(=O)CC2)c(F)c(C)c1-c1cccc(COc2ccc3c(c2)OC[C@H]3CC(=O)O)c1	7.9	–	–
–	103	–	7400	3.86	CCOCCOc1cc(C)c(-c2cccc(COc3ccc4c(c3)OC[C@@H]4CC(=O)O)c2)c(C)c1	10.5	–	–
18	103	25	110	3.88	Cc1cc(OCC2(C)COC2)cc(C)c1-c1cccc(COc2ccc3c(c2)OC[C@H]3CC(=O)O)c1	21.1	–	–
–	103	–	240	3.86	CCOCCOc1cc(C)c(-c2cccc(COc3ccc4c(c3)OC[C@H]4CC(=O)O)c2)c(C)c1	1.5	–	–
270	103	270	2200	3.88	Cc1cc(OCC2(C)COC2)cc(C)c1-c1cccc(COc2ccc3c(c2)OC[C@@H]3CC(=O)O)c1	20.9	–	–
